For 17 compounds, MIC results are on record in ChEMBL document CHEMBL1137711, “Design, synthesis, structure-activity relationship and antibacterial activity series of novel imidazo fused quinolone carboxamides” (2009).

Values after ≈ are worked out from the molar mass of the structure shown. Active and inactive are the calls of the source. The calls are words filed in the database; no cut-off is given here.

Common to all, as to format: functional
In one assay the test system is Pseudomonas aeruginosa. Nature of the assay: Antibacterial activity against Pseudomonas aeruginosa after 24 hrs by broth dilution method. In short, it runs like this: (§1)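 MIC by broth dilution (NCCLS 1982) in nutrient broth, test compound serially diluted across tubes 1–9. Each tube receives 0.5 ml overnight culture. Incubation 37 °C for 24 h, then turbidity read. DMSO as negative control, ciprofloxacin as reference.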

The subject of another assay is Bacillus subtilis. Description: Antibacterial activity against Bacillus subtilis after 24 hrs by broth dilution method. In short, it runs like this: as §1
In general terms: Dilution methods test growth across graded concentrations, often in twofold steps.

For another assay, the system named is Klebsiella aerogenes. Description: Antibacterial activity against Klebsiella aerogenes after 24 hrs by broth dilution method. In short, it runs like this: as §1
The subject of assay [1] is Lysinibacillus sphaericus. Description: Antibacterial activity against Bacillus sphaericus after 24 hrs by broth dilution method. In short, it runs like this: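 Broth dilution per NCCLS 1982: test agent serially diluted across tubes 1–9 of sterile nutrient broth; 0.5 ml overnight culture added to each tube; incubated at 37 °C for 24 h, then turbidity read to give the minimum inhibitory concentration. DMSO served as negative control; ciprofloxacin run alongside.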

Another assay concerns Staphylococcus aureus. Nature of the assay: Antibacterial activity against Staphylococcus aureus after 24 hrs by broth dilution method. In short, it runs like this: as §1
Assay [2] concerns Chromobacterium violaceum. Nature of the assay: Antibacterial activity against Chromobacterium violaceum after 24 hrs by broth dilution method. In short, it runs like this:
as §1

On to `CNC(=O)c1cn2c(-c3ccc(OC)cc3)nc3c(NC)c(F)cc(c1=O)c32`, for which the MIC (in general, the lowest concentration found to suppress growth) was 6.25 µg/mL (≈ 16.4 µM) in the assay on Pseudomonas aeruginosa; 12.5 µg/mL (≈ 32.9 µM) in the assay with Bacillus subtilis; 12.5 µg/mL (≈ 32.9 µM) in assay [1]; 25 µg/mL (≈ 65.7 µM) in the assay with Staphylococcus aureus; 25 µg/mL (≈ 65.7 µM) in assay [2]. Further, in the assay on Klebsiella aerogenes, the MIC result was “inactive”.
With `CNC(=O)c1cn2c(-c3ccco3)nc3c(NC)c(F)cc(c1=O)c32`, the minimum inhibitory concentration (MIC) in the assay with Pseudomonas aeruginosa was found to be 12.5 µg/mL (≈ 36.7 µM); with Bacillus subtilis, 6.25 µg/mL (≈ 18.4 µM); in assay [1], 25 µg/mL (≈ 73.5 µM); in the assay on Staphylococcus aureus, 6.25 µg/mL (≈ 18.4 µM); in assay [2], 6.25 µg/mL (≈ 18.4 µM). In addition, the MIC entry with Klebsiella aerogenes is “inactive”.
As to `CCn1cc(C(=O)NC)c(=O)c2cc(F)c3c(nc(C(C)C)n3C)c21`, the MIC amounted to 50 µg/mL (≈ 145 µM) with Pseudomonas aeruginosa; 12.5 µg/mL (≈ 36.3 µM) in the assay on Bacillus subtilis; 50 µg/mL (≈ 145 µM) in the assay on Klebsiella aerogenes; 25 µg/mL (≈ 72.6 µM) in assay [1]; 50 µg/mL (≈ 145 µM) with Staphylococcus aureus; 12.5 µg/mL (≈ 36.3 µM) in assay [2].
Turning to `CNC(=O)c1cn2c(-c3ccc(F)cc3)nc3c(NC)c(F)cc(c1=O)c32`, the minimal inhibitory concentration (MIC) is 25 µg/mL (≈ 67.9 µM) in the assay with Pseudomonas aeruginosa; 25 µg/mL (≈ 67.9 µM) with Bacillus subtilis; 25 µg/mL (≈ 67.9 µM) in assay [1]; 25 µg/mL (≈ 67.9 µM) against Staphylococcus aureus; 6.25 µg/mL (≈ 17 µM) in assay [2]. The MIC result in the assay on Klebsiella aerogenes was “inactive”.
Consider `CNC(=O)c1cn2c(-c3ccc(O)cc3)nc3c(NC)c(F)cc(c1=O)c32`, for which the MIC result with Pseudomonas aeruginosa and in the assay with Klebsiella aerogenes was “inactive” throughout. Besides, the MIC in the assay with Bacillus subtilis worked out at 12.5 µg/mL (≈ 34.1 µM); in assay [1], 25 µg/mL (≈ 68.2 µM); in the assay with Staphylococcus aureus, 25 µg/mL (≈ 68.2 µM); in assay [2] it was 25 µg/mL (≈ 68.2 µM).
With `CCc1nc2c3c(cc(F)c2n1C)c(=O)c(C(=O)NC)cn3CC`, the MIC result (in the assay with Pseudomonas aeruginosa; in the assay with Bacillus subtilis; in the assay on Klebsiella aerogenes; in assay [1]; in the assay on Staphylococcus aureus; in assay [2]) was “inactive” throughout.
With `CCn1cc(C(=O)NC)c(=O)c2cc(F)c3c(nc(CC(C)C)n3C)c21`, the minimal inhibitory concentration (MIC) with Pseudomonas aeruginosa was found to be 25 µg/mL (≈ 69.8 µM); with Klebsiella aerogenes, 12.5 µg/mL (≈ 34.9 µM); in assay [2], 25 µg/mL (≈ 69.8 µM). Also, the MIC result (with Bacillus subtilis; in assay [1]; with Staphylococcus aureus) was “inactive” throughout.
In the case of `CCCCCc1nc2c3c(cc(F)c2n1C)c(=O)c(C(=O)NC)cn3CC`, the minimal inhibitory concentration (MIC) was determined as 25 µg/mL (≈ 67.1 µM) against Pseudomonas aeruginosa; 25 µg/mL (≈ 67.1 µM) in the assay with Bacillus subtilis; 12.5 µg/mL (≈ 33.6 µM) in the assay on Klebsiella aerogenes; 50 µg/mL (≈ 134 µM) in assay [1]; 25 µg/mL (≈ 67.1 µM) in the assay with Staphylococcus aureus; 25 µg/mL (≈ 67.1 µM) in assay [2].
On to `CCCc1nc2c3c(cc(F)c2n1C)c(=O)c(C(=O)NC)cn3CC`, for which the MIC with Pseudomonas aeruginosa is 25 µg/mL (≈ 72.6 µM); against Bacillus subtilis it was 12.5 µg/mL (≈ 36.3 µM); in the assay with Klebsiella aerogenes, 12.5 µg/mL (≈ 36.3 µM); in assay [1], 50 µg/mL (≈ 145 µM); against Staphylococcus aureus, 25 µg/mL (≈ 72.6 µM); in assay [2], 25 µg/mL (≈ 72.6 µM).
As to `CCCCc1nc2c3c(cc(F)c2n1C)c(=O)c(C(=O)NC)cn3CC`, the minimum inhibitory concentration (MIC) against Pseudomonas aeruginosa was 12.5 µg/mL (≈ 34.9 µM); in the assay on Klebsiella aerogenes, 25 µg/mL (≈ 69.8 µM); in assay [2] it was 25 µg/mL (≈ 69.8 µM). Moreover, the MIC result (in the assay on Bacillus subtilis; in assay [1]; in the assay on Staphylococcus aureus) was “inactive” throughout.
Regarding `CNC(=O)c1cn2c(-c3ccc(N(C)C)cc3)nc3c(NC)c(F)cc(c1=O)c32`, the minimal inhibitory concentration (MIC) was 6.25 µg/mL (≈ 15.9 µM) against Pseudomonas aeruginosa; 25 µg/mL (≈ 63.5 µM) in the assay on Bacillus subtilis; 25 µg/mL (≈ 63.5 µM) against Klebsiella aerogenes; 25 µg/mL (≈ 63.5 µM) in assay [1]; 12.5 µg/mL (≈ 31.8 µM) in the assay on Staphylococcus aureus; 12.5 µg/mL (≈ 31.8 µM) in assay [2].
`CCCCCCc1nc2c3c(cc(F)c2n1C)c(=O)c(C(=O)NC)cn3CC`: the minimum inhibitory concentration (MIC) came out at 50 µg/mL (≈ 129 µM) against Pseudomonas aeruginosa, 50 µg/mL (≈ 129 µM) with Klebsiella aerogenes and 25 µg/mL (≈ 64.7 µM) in assay [2]. The MIC result (in the assay on Bacillus subtilis; in assay [1]; with Staphylococcus aureus) was “inactive” throughout.
Turning to `CNC(=O)c1cn2c(-c3ccc([N+](=O)[O-])cc3)nc3c(NC)c(F)cc(c1=O)c32`, the MIC result with Pseudomonas aeruginosa and in the assay on Klebsiella aerogenes was “inactive” in each case. Moreover, the MIC against Bacillus subtilis was 12.5 µg/mL (≈ 31.6 µM); in assay [1], 12.5 µg/mL (≈ 31.6 µM); against Staphylococcus aureus, 12.5 µg/mL (≈ 31.6 µM); in assay [2] it was 25 µg/mL (≈ 63.2 µM).
For the compound `CNC(=O)c1cn2c(-c3ccc(C)cc3)nc3c(NC)c(F)cc(c1=O)c32`, the MIC in the assay on Pseudomonas aeruginosa was determined as 6.25 µg/mL (≈ 17.2 µM); with Bacillus subtilis it was 25 µg/mL (≈ 68.6 µM); in assay [1], 12.5 µg/mL (≈ 34.3 µM); in the assay with Staphylococcus aureus, 12.5 µg/mL (≈ 34.3 µM); in assay [2], 6.25 µg/mL (≈ 17.2 µM). In addition, the MIC result with Klebsiella aerogenes was “inactive”.
Consider `CNC(=O)c1cn2c(-c3ccc(Cl)cc3)nc3c(NC)c(F)cc(c1=O)c32`, for which the MIC with Pseudomonas aeruginosa was 25 µg/mL (≈ 65 µM); against Bacillus subtilis, 25 µg/mL (≈ 65 µM); in assay [1], 25 µg/mL (≈ 65 µM); against Staphylococcus aureus it was 25 µg/mL (≈ 65 µM); in assay [2], 6.25 µg/mL (≈ 16.2 µM). For the same compound, in the assay with Klebsiella aerogenes, the MIC result is “inactive”.
Regarding `O=C(O)c1cn(C2CC2)c2cc(N3CCNCC3)c(F)cc2c1=O` [CIPROFLOXACIN], the MIC with Pseudomonas aeruginosa worked out at 0.78 µg/mL (≈ 2.35 µM); against Bacillus subtilis, 0.78 µg/mL (≈ 2.35 µM); in the assay with Klebsiella aerogenes it was 0.78 µg/mL (≈ 2.35 µM); in assay [1], 0.78 µg/mL (≈ 2.35 µM); against Staphylococcus aureus, 0.39 µg/mL (≈ 1.18 µM); in assay [2], 0.39 µg/mL (≈ 1.18 µM).
In the case of `CNC(=O)c1cn2c(-c3ccccc3)nc3c(NC)c(F)cc(c1=O)c32`, the MIC against Pseudomonas aeruginosa amounted to 12.5 µg/mL (≈ 35.7 µM); with Bacillus subtilis, 12.5 µg/mL (≈ 35.7 µM); in assay [1], 25 µg/mL (≈ 71.4 µM); against Staphylococcus aureus it was 6.25 µg/mL (≈ 17.8 µM); in assay [2] it was 12.5 µg/mL (≈ 35.7 µM). For the same compound, the MIC entry in the assay on Klebsiella aerogenes is “inactive”.
